We go through 16 molecules from ChEMBL document CHEMBL1131828, “Synthesis and biological evaluation of a new class of vaccine adjuvants: aminoalkyl glucosaminide 4-phosphates (AGPs)” (1999).

What all share (type): functional
The species named for assay [1] is Homo sapiens. Kind of assay: Relative ex vivo induction of TNF-alpha in human whole blood stimulated with 10 ug/mL. An outline of the steps: (§1)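 Human whole blood was stimulated with sample, and cell-associated TNF-α and IL-1β were measured by sandwich ELISA. Relative induction below 0.05 was scored as not detected.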
The species named for assay [2] is Oryctolagus cuniculus. Kind of assay: Minimum pyrogenic dose was determined for Febrile response in a standard 3-rabbit USP pyrogen test by injecting compound in the marginal ear vein. An outline of the steps: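 Test article dissolved in EtOH, then diluted with D5W to the desired concentrations just before injection. The minimal pyrogenic dose is the dose at which the summed temperature rise over the three rabbits reaches at least 1.2 °C.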

For assay [3], the species on record is Mus musculus. In words: Half-maximal response in vitro using peritoneal exudate cells from Propionibacterium acnes-primed mice. To be noted: read-out: ED50 (the source's name).
For assay [4], the species on record is Homo sapiens. In words: Relative ex vivo induction of IL1-beta in human whole blood stimulated with 10 ug/mL. An outline of the steps:
as §1

The species named for assay [5] is Mus musculus. In words: Percent of cytotoxicity was determined for augment vaccine-induced CTL's against EG.7-ova target cells in two separate murine models. An outline of the steps:
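C57BL/6 (H-2b) mice, 6 per group, were immunized on days 0 and 14 with a 2.5% oil-water emulsion containing 25 µg ovalbumin plus test article. On day 21, spleens were tested for ovalbumin-specific CTL against 51Cr-labeled E.G7-ova target cells, an ovalbumin-transfected line. Read-out was percent specific lysis.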

For assay [6], the species on record is Mus musculus. In words: Ability to enhance antibody response to tetanus toxoid vaccine, IgG2a. An outline of the steps: (§2)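 Mice were immunized with tetanus toxoid in an oil-water emulsion with test article, then boosted 21 days after the primary dose. Serum was taken 14 days after the second injection and assayed by ELISA. Values are test titers divided by the titer of controls given oil-water vehicle with tetanus toxoid only.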

Assay [7] is filed under the species Mus musculus. In words: Ability to enhance antibody response to tetanus toxoid vaccine, IgG2b. An outline of the steps: as §2
Assay [8] is filed under the species Mus musculus. In words: Ability to enhance antibody response to tetanus toxoid vaccine, IgG1. A digest of the protocol: as §2
The species entered for assay [9] is Mus musculus. Kind of assay: Ability to enhance antibody response to tetanus toxoid vaccine, total Immunoglobulin (Ig). A digest of the protocol: as §2

Structures are written as SMILES. Values after ≈ are worked out from the molar mass of the structure shown.

As to `CCCCCCCCCCCCCC(=O)O[C@H](CCCCCCCCCCC)CC(=O)NCCCCO[C@@H]1OC(CO)[C@H](OP(=O)(O)O)C(OC(=O)C[C@@H](CCCCCCCCCCC)OC(=O)CCCCCCCCCCCCC)[C@@H]1NC(=O)C[C@@H](CCCCCCCCCCC)OC(=O)CCCCCCCCCCCCC` (stereo partly drawn), the values for the Cytokine induction in assay [1] and in assay [4] were 1 and 0.3, respectively. In addition, the Dose in [2] was found to be 0.01 mg/kg. The EC50 in assay [3] came out at 0.051 µg/mL (≈ 0.0311 µM). Moreover, the Cytotoxicity in assay [5] is 58%.
Regarding `CCCCCCCCCCCCCC(=O)O[C@H](CCCCCCCCCCC)CC(=O)NC(CO[C@@H]1OC(CO)[C@H](OP(=O)(O)O)C(OC(=O)C[C@@H](CCCCCCCCCCC)OC(=O)CCCCCCCCCCCCC)[C@@H]1NC(=O)C[C@@H](CCCCCCCCCCC)OC(=O)CCCCCCCCCCCCC)C(=O)OC` (stereo partly drawn), the Cytokine induction in [1] and in assay [4] was 1.1 throughout. Besides, the Dose in assay [2] was 0.01 mg/kg. Besides, the EC50 in assay [3] came to 0.067 µg/mL (≈ 0.0401 µM).
Consider `CCCCCCCCCCC[C@H](CC(=O)NC(CO[C@@H]1OC(CO)[C@H](OP(=O)(O)O)C(OC(=O)C[C@@H](CCCCCCCCCCC)OC(=O)CCCCCCC)[C@@H]1NC(=O)C[C@@H](CCCCCCCCCCC)OC(=O)CCCCCCC)C(=O)O)OC(=O)CCCCCCC` (stereo partly drawn), for which the Dose in assay [2] was less than 0.0025 mg/kg. For the same molecule, the EC50 in assay [3] was 0.033 µg/mL (≈ 0.0235 µM).
Regarding `CCCCCCCCCCCC(=O)O[C@H](CCCCCCCCCCC)CC(=O)NC(CO[C@@H]1OC(CO)[C@H](OP(=O)(O)O)C(OC(=O)C[C@@H](CCCCCCCCCCC)OC(=O)CCCCCCCCCCC)[C@@H]1NC(=O)C[C@@H](CCCCCCCCCCC)OC(=O)CCCCCCCCCCC)C(=O)O` (stereo partly drawn), the Cytokine induction in [1] is listed as 3.6; in [4], 2. This molecule showed a Dose in assay [2] of less than 0.0025 mg/kg. Besides, the EC50 in assay [3] turned out to be 0.0009 µg/mL (≈ 0.000572 µM).
The molecule `CCCCCCCCCCCCCC(=O)O[C@H](CCCCCCCCCCC)CC(=O)NCCCCCCO[C@@H]1OC(CO)[C@H](OP(=O)(O)O)C(OC(=O)C[C@@H](CCCCCCCCCCC)OC(=O)CCCCCCCCCCCCC)[C@@H]1NC(=O)C[C@@H](CCCCCCCCCCC)OC(=O)CCCCCCCCCCCCC` (stereo partly drawn) yielded a Dose in assay [2] greater than 0.01 mg/kg. For the same molecule, the EC50 in [3] is 0.16 µg/mL (≈ 0.0959 µM).
Take `CCCCCCCCCCC[C@H](CC(=O)NC(CO[C@@H]1OC(CO)[C@H](OP(=O)(O)O)C(OC(=O)C[C@@H](CCCCCCCCCCC)OC(=O)CCCCCCCCC)[C@@H]1NC(=O)C[C@@H](CCCCCCCCCCC)OC(=O)CCCCCCCCC)C(N)=O)OC(=O)CCCCCCCCC` (stereo partly drawn): the Response in assay [6] is 1.7; in assay [7], 3.3; in [8], 2.6; in assay [9], 8.9. Further, the Cytokine induction in assay [1] is on record as 3.5; in [4], 6.2. This molecule also displayed a Dose in assay [2] of 0.01 mg/kg. The EC50 in [3] stood at 0.0003 µg/mL (≈ 0.000202 µM). Further, the Cytotoxicity in assay [5] amounted to 65%.
Take `CCCCCCCCCCC[C@H](CC(=O)NCCO[C@@H]1OC(CO)[C@H](OP(=O)(O)O)C(OC(=O)C[C@@H](CCCCCCCCCCC)OC(=O)CCCCCCCCC)[C@@H]1NC(=O)C[C@@H](CCCCCCCCCCC)OC(=O)CCCCCCCCC)OC(=O)CCCCCCCCC` (stereo partly drawn): the Cytokine induction in assay [1] came to 1.3; in [4] it was 1.9. In assay [2], this molecule came in with a Dose of 0.01 mg/kg. Further, the EC50 in [3] came to 0.0005 µg/mL (≈ 0.000346 µM). For the same molecule, the Cytotoxicity in assay [5] stood at 36%.
Taken in the same sequence, the figures for `CCCCCCCCCCCCCC(=O)O[C@H](CCCCCCCCCCC)CC(=O)NCCO[C@@H]1OC(CO)[C@H](OP(=O)(O)O)C(OC(=O)C[C@@H](CCCCCCCCCCC)OC(=O)CCCCCCCCCCCCC)[C@@H]1NC(=O)C[C@@H](CCCCCCCCCCC)OC(=O)CCCCCCCCCCCCC` (stereo partly drawn) were 0.3, 0.3, 0.01 mg/kg, 0.1 µg/mL (≈ 0.062 µM) and 59%.
`CCCCCCCCCCCCCC(=O)O[C@H](CCCCCCCCCCC)CC(=O)NCCCCCCCCO[C@@H]1OC(CO)[C@H](OP(=O)(O)O)C(OC(=O)C[C@@H](CCCCCCCCCCC)OC(=O)CCCCCCCCCCCCC)[C@@H]1NC(=O)C[C@@H](CCCCCCCCCCC)OC(=O)CCCCCCCCCCCCC` (stereo partly drawn) came in with a Dose in [2] greater than 0.01 mg/kg. Further, the EC50 in assay [3] is greater than 10 µg/mL.
Taken in the same sequence, the figures for `CCCCCCCCCCC[C@H](CC(=O)NCCO[C@@H]1OC(CO)[C@H](OP(=O)(O)O)C(OC(=O)C[C@@H](CCCCCCCCCCC)OC(=O)CCCCC)[C@@H]1NC(=O)C[C@@H](CCCCCCCCCCC)OC(=O)CCCCC)OC(=O)CCCCC` (stereo partly drawn) were 0.01 mg/kg and greater than 10 µg/mL.
Turning to `CCCCCCCCCCC[C@H](CC(=O)N[C@H](CO[C@@H]1OC(CO)[C@H](OP(=O)(O)O)C(OC(=O)C[C@@H](CCCCCCCCCCC)OC(=O)CCCCCCCCC)[C@@H]1NC(=O)C[C@@H](CCCCCCCCCCC)OC(=O)CCCCCCCCC)C(=O)O)OC(=O)CCCCCCCCC` (stereo partly drawn), the Cytokine induction in assay [1] is listed as 1.5; in [4], 0.6. In assay [2], this molecule had a Dose of less than 0.0025 mg/kg. The EC50 in assay [3] amounted to 0.0003 µg/mL (≈ 0.000202 µM).
As for `CCCCCCCCCCCCCCCC(=O)O[C@H](CCCCCCCCCCC)CC(=O)N[C@H]1[C@@H](O)[C@H](O)[C@H](CO[C@@H]2O[C@@H](CO)[C@@H](OP(=O)(O)O)[C@H](OC(=O)C[C@@H](CCCCCCCCCCC)OC(=O)CCCCCCCCCCCCC)[C@@H]2NC(=O)C[C@@H](CCCCCCCCCCC)OC(=O)CCCCCCCCCCC)O[C@H]1O`, the values for the Cytokine induction in [1] and in [4] were 1.2 and 0.7, respectively. In assay [2], the Dose is 0.01 mg/kg. Further, in [3], the EC50 turned out to be 0.014 µg/mL (≈ 0.00809 µM). Also, the Cytotoxicity in assay [5] was 31%.
Regarding `CCCCCCCCCCCCCC(=O)O[C@H](CCCCCCCCCCC)CC(=O)NC(CO[C@@H]1OC(CO)[C@H](OP(=O)(O)O)C(OC(=O)C[C@@H](CCCCCCCCCCC)OC(=O)CCCCCCCCCCCCC)[C@@H]1NC(=O)C[C@@H](CCCCCCCCCCC)OC(=O)CCCCCCCCCCCCC)C(N)=O` (stereo partly drawn), the Cytokine induction worked out at 1.1 in [1] and 0.9 in assay [4]. The molecule also registered a Dose in assay [2] of 0.01 mg/kg. Besides, the EC50 in assay [3] is 0.02 µg/mL (≈ 0.0121 µM).
The molecule `CCCCCCCCCCC[C@H](CC(=O)NC(CO[C@@H]1OC(CO)[C@H](OP(=O)(O)O)C(OC(=O)C[C@@H](CCCCCCCCCCC)OC(=O)CCCCC)[C@@H]1NC(=O)C[C@@H](CCCCCCCCCCC)OC(=O)CCCCC)C(N)=O)OC(=O)CCCCC` (stereo partly drawn) showed a Dose in [2] greater than 0.01 mg/kg. Moreover, the EC50 in [3] is greater than 10 µg/mL.
With `CCCCCCCCCCC[C@H](CC(=O)NC(CO[C@@H]1OC(CO)[C@H](OP(=O)(O)O)C(OC(=O)C[C@@H](CCCCCCCCCCC)OC(=O)CCCCC)[C@@H]1NC(=O)C[C@@H](CCCCCCCCCCC)OC(=O)CCCCC)C(=O)O)OC(=O)CCCCC` (stereo partly drawn), the Response came out at 0.3 in [6], 0.9 in assay [7], 1.3 in assay [8] and 1.1 in [9]. Further, in assay [2], the Dose was less than 0.0025 mg/kg. Also, the EC50 in assay [3] was greater than 10 µg/mL.
With `CCCCCCCCCCCCCC(=O)O[C@H](CCCCCCCCCCC)CC(=O)N[C@@H](CO)CO[C@@H]1OC(CO)[C@H](OP(=O)(O)O)C(OC(=O)C[C@@H](CCCCCCCCCCC)OC(=O)CCCCCCCCCCCCC)[C@@H]1NC(=O)C[C@@H](CCCCCCCCCCC)OC(=O)CCCCCCCCCCCCC` (stereo partly drawn), the Response was found to be 3.8 in assay [6], 2.4 in assay [7], 3.4 in assay [8] and 4 in [9]. The Dose in [2] was greater than 0.01 mg/kg. Further, the EC50 in [3] is 0.15 µg/mL (≈ 0.0913 µM). In assay [5], this molecule yielded a Cytotoxicity of 34%.
